Test results from ChEMBL document CHEMBL1140133, “Phosphoramidate dinucleosides as hepatitis C virus polymerase inhibitors” (J Med Chem, 2008).

Columns and labels:
Hepatitis C virus [1] = experiment: Inhibition of HCV 1b histidine tagged NS5B-delta55 polymerase-mediated RNA synthesis expressed in Escherichia coli BL21 cells assessed as decrease in accumulation of pppGC product; set-up: species or system Hepatitis C virus subtype 1b
How it was run: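 Recombinant NS5B-Δ55 with C-terminal His6, purified. Mix holds 10 µM RNA template (3′ end of HCV minus strand), 100 µM α-32P-CTP, 50 µM GTP and inhibitor 0–500 µM. Started with 1 µM NS5B, 30 °C 15 min, EDTA/formamide quench. pppGC resolved on sequencing gel, phosphorimager-quantified; IC50 fitted, ≥3 experiments.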

Hepatitis C virus [2] = experiment: Antiviral activity against HCV 1b in human Huh-5-2 cells assessed as inhibition of viral replication after 72 hrs by luciferase assay; assay type: functional, organism-based, Hepacivirus hominis; details: genotype 1b, Huh-5-2, 72 h
How it was run: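 Huh-5-2 cells carrying HCV 1b subgenomic replicon (luciferase reporter), seeded 7000/well and left 24 h; five 5-fold serial dilutions from 50 µg/mL (~60 µM) added in medium without G418; 37 °C, 5% CO2, 72 h. Luciferase read after Glo-lysis; signal as % of untreated cultures, EC50 calculated. Interferon α-2a (500 IU) positive control.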

[3] = Cytotoxicity against human Huh-5-2 cells after 3 days by MTS assay; assay type: cell-based
How it was run: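 Parallel Huh-5-2 replicon cultures seeded 7000 cells/well, treated the same way as the antiviral assay (five 5-fold dilutions from ~60 µM, no G418). Cell proliferation measured 3 days after compound addition by MTS bioreduction to formazan, read on a plate reader.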

SMILES | IC50 (Hepatitis C virus [1]) | EC50 (Hepatitis C virus [2]) | CC50 at 72 h [3]
CO[C@@H]1[C@H](OP(=O)(NCCCN(C)C)OC[C@H]2O[C@H](n3ccc(N)nc3=O)[C@H](O)[C@@H]2O)[C@H](COP(=O)(O)O)O[C@H]1n1cnc2c(=O)[nH]c(N)nc21 (stereo not given in full) | > 200 µM | – | –
COCCNP(=O)(OC[C@H]1O[C@@H](n2ccc(N)nc2=O)[C@H](O)[C@@H]1O)O[C@H]1[C@@H](OC)[C@H](n2cnc3c(=O)[nH]c(N)nc32)O[C@@H]1COP(=O)(O)O (stereo not given in full) | 106 µM | > 60 µM | > 60 µM
COCCNP(=O)(OC[C@H]1O[C@@H](n2ccc(N)nc2=O)[C@H](O)[C@@H]1O)O[C@H]1[C@@H](OC)[C@H](n2cnc3c(=O)[nH]c(N)nc32)O[C@@H]1CO (stereo not given in full) | > 200 µM | – | –
COCCNP(=O)(OC[C@H]1O[C@@H](n2ccc(N)nc2=O)[C@H](O)[C@@H]1O)O[C@H]1[C@@H](OC)[C@H](n2cnc3c(=O)[nH]c(N)nc32)O[C@@H]1COP(=O)(O)S (stereo not given in full) | 47 µM | > 60 µM | > 60 µM

The next lines start with results.

IC50 (Hepatitis C virus [1]) | EC50 (Hepatitis C virus [2]) | SMILES | CC50 at 72 h [3]
69 µM | 41 µM | CO[C@@H]1[C@H](OP(=O)(NCCCCCC(=O)O)OC[C@H]2O[C@@H](n3ccc(N)nc3=O)[C@H](O)[C@@H]2O)[C@@H](COP(=O)(O)O)O[C@H]1n1cnc2c(=O)[nH]c(N)nc21 (stereo not given in full) | > 60 µM
160 µM | – | CO[C@@H]1[C@H](OP(=O)(NCCCCCC(=O)O)OC[C@H]2O[C@@H](n3ccc(N)nc3=O)[C@H](O)[C@@H]2O)[C@@H](CO)O[C@H]1n1cnc2c(=O)[nH]c(N)nc21 (stereo not given in full) | –
52 µM | 38 µM | CO[C@@H]1[C@H](OP(=O)(NCCCCCC(=O)O)OC[C@H]2O[C@@H](n3ccc(N)nc3=O)[C@H](O)[C@@H]2O)[C@@H](COP(=O)(O)S)O[C@H]1n1cnc2c(=O)[nH]c(N)nc21 (stereo not given in full) | > 60 µM
